# Test results: ChEMBL document CHEMBL5303300, “EUbOPEN Chemogenomics Library - Multiplex” (2023)
# Several values for one entry are separate records, joined by “and”; a condition that tells them apart may be missing. Equal entries are not always repeated.
# Tested on: Fibroblast
# Assay: Multiplex assay against human fibroblast
# Type: toxicity, cell-based
# Conditions: number of replicates 2
# Procedure, shortened: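 Phenotypes for tubulin, mitochondrial mass and membrane permeability are expressed as per cents of healthy-nucleus cells. Cells were stained live at seeding with Hoechst33342, BioTracker Green Microtubule Cytoskeleton Dye, MitoTracker Red and Annexin V Alexa Fluor 680, then imaged after compound addition on a CQ1 microscope at 37°C and 5% CO2. Machine-learning gating in CellPathfinder separated Hoechst high-intensity objects from normal cells, divided normal cells by nuclear state (healthy, pyknosed, fragmented) and divided pyknosed cells into mitotic or apoptotic.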
# [1] = 12 h, 1 µM, compound concentration 1 uM
# [2] = 12 h, 10 µM, compound concentration 10 uM
# [3] = 24 h, 1 µM, compound concentration 1 uM
# [4] = 24 h, 10 µM, compound concentration 10 uM
# [5] = 48 h, 1 µM, compound concentration 1 uM
# [6] = 48 h, 10 µM, compound concentration 10 uM
smiles,measurement,setting,value
C=CC(=O)Nc1cccc(C)c1Nc1ncc2cc(-c3c(Cl)c(OC)cc(OC)c3Cl)ccc2n1,Population Apoptotic (%),[1],30% and 35%
same,Population Fragmented Nuclei (%),[1],11% and 9%
same,Population Healthy Nuclei (%),[1],73% and 66%
same,Population Hoechst High Intensity Objects (%),[1],0%
same,Population Membrane Permeable-Phenotype (%),[1],4%
same,Population Mitochondria Different-Phenotype (%),[1],0% and 1%
same,Population Mitotic Cells (%),[1],69% and 64%
same,Population Normal (%),[1],100% and 99%
same,Population Pyknosed Nuclei (%),[1],14% and 23%
same,Population Tubulin-Different-Phenotype (%),[1],12% and 9%
same,Total Cell Count,[1],248 and 242
same,Population Apoptotic (%),[2],60% and 47%
same,Population Fragmented Nuclei (%),[2],35% and 15%
same,Population Healthy Nuclei (%),[2],40% and 60%
same,Population Membrane Permeable-Phenotype (%),[2],0% and 8%
same,Population Mitochondria Different-Phenotype (%),[2],1% and 4%
same,Population Mitotic Cells (%),[2],40% and 52%
same,Population Normal (%),[2],71% and 100%
same,Population Pyknosed Nuclei (%),[2],24% and 23%
same,Population Tubulin-Different-Phenotype (%),[2],17% and 21%
same,Total Cell Count,[2],202 and 201
same,Population Apoptotic (%),[3],48% and 60%
same,Population Fragmented Nuclei (%),[3],10% and 9%
same,Population Healthy Nuclei (%),[3],71%
same,Population Hoechst High Intensity Objects (%),[3],0%
same,Population Membrane Permeable-Phenotype (%),[3],3% and 5%
same,Population Mitochondria Different-Phenotype (%),[3],1%
same,Population Mitotic Cells (%),[3],51% and 40%
same,Population Normal (%),[3],99%
same,Population Pyknosed Nuclei (%),[3],17% and 19%
same,Population Tubulin-Different-Phenotype (%),[3],8% and 9%
same,Total Cell Count,[3],245 and 232
same,Population Apoptotic (%),[4],71% and 63%
same,Population Fragmented Nuclei (%),[4],38% and 17%
same,Population Healthy Nuclei (%),[4],41% and 63%
same,Population Membrane Permeable-Phenotype (%),[4],0% and 1%
same,Population Mitochondria Different-Phenotype (%),[4],0% and 9%
same,Population Mitotic Cells (%),[4],28% and 36%
same,Population Normal (%),[4],60% and 100%
same,Population Pyknosed Nuclei (%),[4],20% and 19%
same,Population Tubulin-Different-Phenotype (%),[4],7% and 20%
same,Total Cell Count,[4],283 and 188
same,Population Apoptotic (%),[5],61% and 67%
same,Population Fragmented Nuclei (%),[5],12%
same,Population Healthy Nuclei (%),[5],73%
same,Population Hoechst High Intensity Objects (%),[5],0%
same,Population Membrane Permeable-Phenotype (%),[5],3% and 5%
same,Population Mitochondria Different-Phenotype (%),[5],1% and 0%
same,Population Mitotic Cells (%),[5],38% and 32%
same,Population Normal (%),[5],100%
same,Population Pyknosed Nuclei (%),[5],13% and 14%
same,Population Tubulin-Different-Phenotype (%),[5],6% and 14%
same,Total Cell Count,[5],243 and 214
same,Population Apoptotic (%),[6],83%
same,Population Fragmented Nuclei (%),[6],40% and 15%
same,Population Healthy Nuclei (%),[6],40% and 71%
same,Population Membrane Permeable-Phenotype (%),[6],1% and 4%
same,Population Mitochondria Different-Phenotype (%),[6],4%
same,Population Mitotic Cells (%),[6],16%
same,Population Normal (%),[6],52% and 100%
same,Population Pyknosed Nuclei (%),[6],18% and 12%
same,Population Tubulin-Different-Phenotype (%),[6],10% and 11%
same,Total Cell Count,[6],309 and 189
CC(C)NC(=O)[C@H]1CCC[C@H]1Nc1nc(Nc2ccc(C(=O)N(C)C3CCN(C)CC3)cc2)ncc1Cl,Population Apoptotic (%),[1],45% and 33%
same,Population Fragmented Nuclei (%),[1],7% and 8%
same,Population Healthy Nuclei (%),[1],62% and 61%
same,Population Hoechst High Intensity Objects (%),[1],0%
same,Population Membrane Permeable-Phenotype (%),[1],8%
same,Population Mitochondria Different-Phenotype (%),[1],0% and 2%
same,Population Mitotic Cells (%),[1],54% and 66%
same,Population Normal (%),[1],100%
same,Population Pyknosed Nuclei (%),[1],30% and 29%
same,Population Tubulin-Different-Phenotype (%),[1],20% and 12%
same,Total Cell Count,[1],109 and 134
same,Population Apoptotic (%),[2],62% and 51%
same,Population Fragmented Nuclei (%),[2],19% and 12%
same,Population Healthy Nuclei (%),[2],62% and 75%
same,Population Hoechst High Intensity Objects (%),[2],0%
same,Population Membrane Permeable-Phenotype (%),[2],0% and 4%
same,Population Mitochondria Different-Phenotype (%),[2],3% and 6%
same,Population Mitotic Cells (%),[2],37% and 48%
same,Population Normal (%),[2],100%
same,Population Pyknosed Nuclei (%),[2],18% and 12%
same,Population Tubulin-Different-Phenotype (%),[2],51% and 44%
same,Total Cell Count,[2],177 and 250
same,Population Apoptotic (%),[3],48% and 58%
same,Population Fragmented Nuclei (%),[3],8% and 10%
same,Population Healthy Nuclei (%),[3],60% and 59%
same,Population Hoechst High Intensity Objects (%),[3],0%
same,Population Membrane Permeable-Phenotype (%),[3],14% and 7%
same,Population Mitochondria Different-Phenotype (%),[3],0%
same,Population Mitotic Cells (%),[3],51% and 41%
same,Population Normal (%),[3],100%
same,Population Pyknosed Nuclei (%),[3],30%
same,Population Tubulin-Different-Phenotype (%),[3],16% and 13%
same,Total Cell Count,[3],127 and 136
same,Population Apoptotic (%),[4],65% and 66%
same,Population Fragmented Nuclei (%),[4],16% and 13%
same,Population Healthy Nuclei (%),[4],64% and 71%
same,Population Hoechst High Intensity Objects (%),[4],0%
same,Population Membrane Permeable-Phenotype (%),[4],2% and 0%
same,Population Mitochondria Different-Phenotype (%),[4],9% and 6%
same,Population Mitotic Cells (%),[4],34% and 33%
same,Population Normal (%),[4],100%
same,Population Pyknosed Nuclei (%),[4],18% and 15%
same,Population Tubulin-Different-Phenotype (%),[4],40% and 28%
same,Total Cell Count,[4],171 and 258
same,Population Apoptotic (%),[5],67% and 75%
same,Population Fragmented Nuclei (%),[5],14%
same,Population Healthy Nuclei (%),[5],62% and 59%
same,Population Hoechst High Intensity Objects (%),[5],0%
same,Population Membrane Permeable-Phenotype (%),[5],8% and 4%
same,Population Mitochondria Different-Phenotype (%),[5],0% and 1%
same,Population Mitotic Cells (%),[5],32% and 24%
same,Population Normal (%),[5],100%
same,Population Pyknosed Nuclei (%),[5],22% and 26%
same,Population Tubulin-Different-Phenotype (%),[5],15% and 11%
same,Total Cell Count,[5],127 and 141
same,Population Apoptotic (%),[6],78% and 82%
same,Population Fragmented Nuclei (%),[6],17% and 12%
same,Population Healthy Nuclei (%),[6],64% and 69%
same,Population Hoechst High Intensity Objects (%),[6],0%
same,Population Membrane Permeable-Phenotype (%),[6],4% and 5%
same,Population Mitochondria Different-Phenotype (%),[6],6% and 2%
same,Population Mitotic Cells (%),[6],21% and 17%
same,Population Normal (%),[6],99% and 100%
same,Population Pyknosed Nuclei (%),[6],17% and 18%
same,Population Tubulin-Different-Phenotype (%),[6],36% and 18%
same,Total Cell Count,[6],160 and 243
